Read-outs that look alike come from different tables or passages of the source.

Common to all, as to format: cell-based
The subject of experiment [1] is MCF-7. Briefly: MTT cytotoxicity assay, MCF-7. Put shortly: (§1)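 MTT viability assay run in parallel on MCF-7, HeLa and non-cancerous HUVEC cells. Test concentrations: benzimidazole derivatives at 50–250 μM and benzothiazole derivatives at 5–100 μM. IC50 derived from the MTT read-out.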
(In general: Formazan colour is commonly taken as a measure of viable cells.)

In experiment [2] the test system is HUVEC. Nature of the experiment: MTT cytotoxicity assay, HUVEC. The conditions noted are these: read-out: IC50 HUVEC. Put shortly:
as §1

Experiment [3] has as its system HeLa. Nature of the experiment: MTT cytotoxicity assay, HeLa. The conditions noted are these: read-out: IC50 HeLa. Put shortly:
as §1

[4] abbreviates: read-out: IC50 MCF-7, MTT, MCF-7 cells.

Regarding `N#Cc1ccc(COC[C@H]2O[C@@H](n3c(NCc4ccc(Cl)c(Cl)c4)nc4c(N)ncnc43)[C@H](O)[C@@H]2O)cc1` [VER-155008], the concentration for half-maximal inhibition (IC50) (as a rule, the concentration that inhibits the measured activity by half) in experiment [1] (setting [4]) was found to be 23.9 ± 1.09 µM; in experiment [2] (MTT, non-cancerous HUVEC line), 150 ± 2.23 µM; in experiment [3] (MTT, HeLa cells), 55.26 ± 0.25 µM.
With `COc1cccc2c1C(=O)c1c(O)c3c(c(O)c1C2=O)C[C@@](O)(C(=O)CO)C[C@@H]3O[C@H]1C[C@H](N)[C@H](O)[C@H](C)O1` [Doxorubicin], the concentration for half-maximal inhibition (IC50) in experiment [1] (Homo sapiens, MCF7, read-out: IC50 MCF-7) worked out at 17.44 ± 0.04 µM; in experiment [2] (Homo sapiens, HUVEC), 93 ± 0.54 µM; in experiment [3] (Homo sapiens, HeLa), 1.45 ± 0.15 µM.
Regarding `Nc1c(C(=O)Nc2ccc(F)cc2)sc2nc(-c3cccs3)cc(C(F)(F)F)c12` [FDI-6], the IC50 in experiment [1] (setting [4]) was found to be 25.8 ± 2.41 µM; in experiment [2] (MTT, non-cancerous HUVEC line), 240.3 ± 1.14 µM; in experiment [3] (MTT, HeLa cells), 18.9 ± 0.89 µM.
